Reference: ChEMBL document CHEMBL1122868, “New antiallergic pyrano [3,2-g]quinoline-2,8-dicarboxylic acids with potential for the topical treatment of asthma” (1985)
Activity calls are given as the source filed them. The calls are words filed in the database; no cut-off is given here.

Experiments:
Canis familiaris [1] = assay: Activity index by dog hypotension screen assay at 10 ug/Kg per min for 15 min.; format: functional, Canis lupus familiaris
Canis familiaris [2] = assay: Percent inhibition by dog hypotension screen assay at 10 ug/Kg per min for 15 min.; format: functional; conditions: Canis lupus familiaris, 0.25 h
Rattus norvegicus [3] = organism: Rattus norvegicus; assay: Inhibitory dose by PCA test […].; format: functional; conditions: read-out: ID50 (the source's name)
Summary of the method: (§1)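 Rat passive cutaneous anaphylaxis. Female rats (100 g) sensitized intradermally with 0.1 mL rat anti-egg albumin reaginic serum diluted in saline. After 24 h, rats were challenged i.v. with egg albumin, Evans Blue and saline, with the compound in saline given in the same injection. Reactions measured at 20 min; groups of five. ID50 taken from a log-dose regression of 20–80% inhibition.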

Rattus norvegicus [4] = organism: Rattus norvegicus; assay: Potency ratio to that of sodium cromoglycate (1.0) using PCA test.; format: functional
Summary of the method: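 Passive cutaneous anaphylaxis in female rats sensitized with reaginic anti-egg albumin serum and challenged i.v. at 24 h with antigen plus Evans Blue. Compound in saline was co-injected with antigen; groups of five. Sodium cromoglycate ID50 was determined in each experiment. Potency ratio = ID50(sodium cromoglycate)/ID50(compound), with ID50s from regression lines of inhibition against log dose.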

Canis familiaris [5] = organism: Canis familiaris; assay: Relative activity in dog hypotension; format: functional, Canis lupus familiaris
Monkey [6] = assay: (§2) Ability to inhibit histamine release from monkey lung lavage cells; format: functional; conditions: Cercopithecidae, in Primates
Rattus norvegicus [7] = organism: Rattus norvegicus; assay: Ability to inhibit histamine release from rat peritoneal mast cells.; format: functional
Rattus norvegicus [8] = organism: Rattus norvegicus; assay: Ability to inhibit histamine release from rat peritoneal mast cells using PCA assay.; format: functional; summary of the method: as §1
Rattus norvegicus [9] = organism: Rattus norvegicus; assay: Compound was evaluated to induce phosphorylation of the 78000 molecular weight mast cell protein; Active to induce phosphorylation; format: functional
Monkey [10] = assay: as §2; format: functional, Cercopithecidae
Canis familiaris [11] = assay: Activity index was evaluated by dog hypotension screen assay at 20 ug/Kg per min for 15 min; format: functional, Canis lupus familiaris
Rattus norvegicus [12] = organism: Rattus norvegicus; assay: Ability to inhibit histamine release from rat peritoneal mast cells; format: functional
Canis familiaris [13] = assay: Percent inhibition was evaluated by dog hypotension screen assay at 10 ug/Kg per min for 15 min; inactive; format: functional, organism-based; conditions: Canis lupus familiaris
Summary of the method: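 In anaesthetized beagles (pentobarbitone 30 mg/kg i.v.), hypotensive responses to a standardized bolus of sodium cromoglycate were established. Test compound was infused i.v. for 15 min, and the cromoglycate bolus was repeated at the end of the infusion and every 30 min over 3 h. Percent inhibition was expressed as area under the curve over 3 h; single experiments.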

Canis familiaris [14] = assay: Activity index was evaluated by dog hypotension screen assay at 50 ug/Kg per min for 15 min; format: functional, Canis lupus familiaris
Canis familiaris [15] = assay: Percent inhibition was evaluated by dog hypotension screen assay at 50 ug/Kg per min for 15 min; format: functional; conditions: Canis lupus familiaris, 0.25 h

Compound: CCCc1c2nc(C(=O)[O-])cc(N3CCCC3)c2cc2c(=O)cc(C(=O)[O-])oc12.[Na+].[Na+]
- Activity index (Canis familiaris [1]): 5.7
- inhibition in vivo at 10 µg/kg/min (Canis familiaris [2]): 57%
- ED50 (Rattus norvegicus [3]): 0.86 mg/kg
- Potency ratio (Rattus norvegicus [4]): 4.13

Compound: CCCc1c2oc(C(=O)[O-])cc(=O)c2cc2c(=O)cc(C(=O)[O-])n(CC)c12.[Na+].[Na+] [NEDOCROMIL SODIUM]
- Relative activity (Canis familiaris [5]): 1.9
- Activity index (Canis familiaris [1]): 6
- inhibition in vivo at 10 µg/kg/min (Canis familiaris [2]): 60%
- IC30 (Monkey [6]): 5.2 µM
- ED50 (Rattus norvegicus [3]): 0.95 mg/kg
- Potency (Rattus norvegicus [7]): 1
- Potency (Rattus norvegicus [8]): 1.1
- Potency (Rattus norvegicus [9]): Active to induce phosphorylation
- Potency ratio (Rattus norvegicus [4]): 1.1
- Relative potency (Monkey [10]): 190

Compound: CCCc1c2oc(C(=O)[O-])cc(=O)c2cc2c(=O)cc(C(=O)[O-])n(CCC)c12.[Na+].[Na+]
- Activity index (Canis familiaris [1]): 2.8
- inhibition in vivo at 10 µg/kg/min (Canis familiaris [2]): 28%
- ED50 (Rattus norvegicus [3]): 3.71 mg/kg
- Potency ratio (Rattus norvegicus [4]): 0.43

Compound: CCCc1c2nccc(O)c2cc2c(=O)cc(C(=O)[O-])oc12.[Na+]
- ED50 (Rattus norvegicus [3]): 6.03 mg/kg
- Potency ratio (Rattus norvegicus [4]): 0.35

Compound: CCCc1c2nc(C(=O)[O-])cc(Oc3ccccc3)c2cc2c(=O)cc(C(=O)[O-])oc12.[Na+].[Na+]
- Activity index (Canis familiaris [1]): 6.8
- inhibition in vivo at 10 µg/kg/min (Canis familiaris [2]): 68%
- ED50 (Rattus norvegicus [3]): 1.12 mg/kg
- Potency ratio (Rattus norvegicus [4]): 1.75

Compound: CCCc1c2nc(C(=O)[O-])cc(OCC)c2cc2c(=O)cc(C(=O)[O-])oc12.[Na+].[Na+]
- Activity index (Canis familiaris [1]): 3.2
- inhibition in vivo at 10 µg/kg/min (Canis familiaris [2]): 32%
- ED50 (Rattus norvegicus [3]): 0.3 mg/kg
- Potency ratio (Rattus norvegicus [4]): 8.47

Compound: Cc1c2nc(C(=O)[O-])cc(O)c2cc2c(=O)cc(C(=O)[O-])oc12.[Na+].[Na+]
- Activity index (Canis familiaris [1]): 6.6
- inhibition in vivo at 10 µg/kg/min (Canis familiaris [2]): 66%
- ED50 (Rattus norvegicus [3]): 0.11 mg/kg
- Potency ratio (Rattus norvegicus [4]): 12.7

Compound: CCCc1c2nccc(Cl)c2cc2c(=O)cc(C(=O)[O-])oc12.[Na+]
- Activity index (Canis familiaris [1]): 4.8
- inhibition in vivo at 10 µg/kg/min (Canis familiaris [2]): 48%
- ED50 (Rattus norvegicus [3]): 5.38 mg/kg
- Potency ratio (Rattus norvegicus [4]): 0.2

Compound: CCCc1c2nc(C(=O)[O-])cc(S(=O)(=O)c3ccccc3)c2cc2c(=O)cc(C(=O)[O-])oc12.[Na+].[Na+]
- Activity index (Canis familiaris [1]): 3.9
- inhibition in vivo at 10 µg/kg/min (Canis familiaris [2]): 39%
- ED50 (Rattus norvegicus [3]): 0.3 mg/kg
- Potency ratio (Rattus norvegicus [4]): 9.9

Compound: CCCc1c2nc(C(=O)[O-])cc(N(C)C(C)=O)c2cc2c(=O)cc(C(=O)[O-])oc12.[Na+].[Na+]
- Activity index (Canis familiaris [11]): 1
- ED50 (Rattus norvegicus [3]): 4.02 mg/kg
- Potency ratio (Rattus norvegicus [4]): 0.88

Compound: CCCc1c(C(=O)[O-])nc2c(CCC)c3oc(C(=O)[O-])cc(=O)c3cc2c1O.[Na+].[Na+]
- Activity index (Canis familiaris [1]): 0.6
- inhibition in vivo at 10 µg/kg/min (Canis familiaris [2]): 6%
- ED50 (Rattus norvegicus [3]): 0.14 mg/kg
- Potency ratio (Rattus norvegicus [4]): 10.9

Compound: CCCc1c2nc(C(=O)[O-])cc(Br)c2cc2c(=O)cc(C(=O)[O-])oc12.[Na+].[Na+]
- Activity index (Canis familiaris [1]): 4.8
- inhibition in vivo at 10 µg/kg/min (Canis familiaris [2]): 48%
- ED50 (Rattus norvegicus [3]): 0.55 mg/kg
- Potency ratio (Rattus norvegicus [4]): 4.62

Compound: CCCc1c2oc(C(=O)[O-])cc(=O)c2cc2c(=O)cc(C(=O)[O-])n(C)c12.[Na+].[Na+]
- Activity index (Canis familiaris [1]): 5.5
- inhibition in vivo at 10 µg/kg/min (Canis familiaris [2]): 55%
- ED50 (Rattus norvegicus [3]): 0.21 mg/kg
- Potency ratio (Rattus norvegicus [4]): 6.6

Compound: CCCc1c2nc(C(=O)[O-])cc(OC)c2cc2c(=O)cc(C(=O)[O-])oc12.[Na+].[Na+]
- Activity index (Canis familiaris [1]): 4.3
- inhibition in vivo at 10 µg/kg/min (Canis familiaris [2]): 43%
- ED50 (Rattus norvegicus [3]): 0.3 mg/kg
- Potency ratio (Rattus norvegicus [4]): 8.35

Compound: CCCc1c2nc(C(=O)[O-])cc(O)c2cc2c(=O)ccoc12.[Na+]
- ED50 (Rattus norvegicus [3]): 0.78 mg/kg
- Potency ratio (Rattus norvegicus [4]): 6.5

Compound: CCCc1c2nc(C(=O)[O-])ccc2cc2c(=O)cc(C(=O)[O-])oc12.[Na+].[Na+]
- Activity index (Canis familiaris [1]): 3.8
- inhibition in vivo at 10 µg/kg/min (Canis familiaris [2]): 38%
- ED50 (Rattus norvegicus [3]): 7.11 mg/kg
- Potency ratio (Rattus norvegicus [4]): 0.35

Compound: CCCc1c2nc(C(=O)[O-])cc(NC)c2cc2c(=O)cc(C(=O)[O-])oc12.[Na+].[Na+]
- Activity index (Canis familiaris [11]): 4
- Relative activity (Canis familiaris [5]): 1.25
- IC30 (Monkey [6]): 28.5 µM
- ED50 (Rattus norvegicus [3]): 0.22 mg/kg
- Potency (Rattus norvegicus [12]): 6
- Potency (Rattus norvegicus [8]): 7.1
- Potency (Rattus norvegicus [9]): Active to induce phosphorylation
- Potency ratio (Rattus norvegicus [4]): 7.13
- Relative potency (Monkey [10]): 35

Compound: CCCc1c2nc(C(=O)[O-])cc(Nc3ccccc3)c2cc2c(=O)cc(C(=O)[O-])oc12.[Na+].[Na+]
- Activity index (Canis familiaris [11]): 3
- ED50 (Rattus norvegicus [3]): 0.57 mg/kg
- Potency ratio (Rattus norvegicus [4]): 3.47

Compound: CCn1c(C(=O)[O-])cc(=O)c2cc3c(=O)cc(C(=O)[O-])oc3cc21.[Na+].[Na+]
- Activity index (Canis familiaris [1]): 7.6
- inhibition in vivo at 10 µg/kg/min (Canis familiaris [2]): 76%
- ED50 (Rattus norvegicus [3]): 10 mg/kg
- Potency ratio (Rattus norvegicus [4]): 0.16

Compound: C=CCc1c2nc(C(=O)[O-])cc(Cl)c2cc2c(=O)cc(C(=O)[O-])oc12.[Na+].[Na+]
- Activity index (Canis familiaris [1]): 2.1
- inhibition in vivo at 10 µg/kg/min (Canis familiaris [2]): 21%
- ED50 (Rattus norvegicus [3]): 2.4 mg/kg
- Potency ratio (Rattus norvegicus [4]): 1.09

Compound: CCCc1c(C(=O)[O-])nc2c(CCC)c3oc(C(=O)[O-])cc(=O)c3cc2c1Cl.[Na+].[Na+]
- Activity index (Canis familiaris [1]): 0
- inhibition (Canis familiaris [13]): inactive
- ED50 (Rattus norvegicus [3]): 2.45 mg/kg
- Potency ratio (Rattus norvegicus [4]): 1.14

Compound: CCCc1c2nc(C(=O)[O-])cc(NCC)c2cc2c(=O)cc(C(=O)[O-])oc12.[Na+].[Na+]
- Activity index (Canis familiaris [1]): 4.2
- inhibition in vivo at 10 µg/kg/min (Canis familiaris [2]): 42%
- ED50 (Rattus norvegicus [3]): 0.18 mg/kg
- Potency ratio (Rattus norvegicus [4]): 13.8

Compound: CCCc1c2nc(C(=O)[O-])cc(N)c2cc2c(=O)cc(C(=O)[O-])oc12.[Na+].[Na+]
- Activity index (Canis familiaris [11]): 4.1
- ED50 (Rattus norvegicus [3]): 0.31 mg/kg
- Potency ratio (Rattus norvegicus [4]): 8.25

Compound: O=C([O-])c1cc(O)c2cc3c(=O)cc(C(=O)[O-])oc3cc2n1.[Na+].[Na+]
- Activity index (Canis familiaris [1]): 7.8
- inhibition in vivo at 10 µg/kg/min (Canis familiaris [2]): 78%
- ED50 (Rattus norvegicus [3]): 0.22 mg/kg
- Potency ratio (Rattus norvegicus [4]): 11.6

Compound: CCCc1c2nc(C(=O)O)cc(C)c2cc2c(=O)cc(C(=O)O)oc12
- Activity index (Canis familiaris [1]): 6.6
- inhibition in vivo at 10 µg/kg/min (Canis familiaris [2]): 66%
- ED50 (Rattus norvegicus [3]): 0.71 mg/kg
- Potency ratio (Rattus norvegicus [4]): 2.97

Compound: CCCc1c2nc(C(=O)[O-])cc(O)c2cc2c(=O)cc(C(=O)[O-])oc12.[Na+].[Na+]
- Activity index (Canis familiaris [1]): 6.5
- inhibition in vivo at 10 µg/kg/min (Canis familiaris [2]): 65%
- ED50 (Rattus norvegicus [3]): 0.03 mg/kg
- Potency ratio (Rattus norvegicus [4]): 80

Compound: O=C([O-])c1cc(Cl)c2cc3c(=O)cc(C(=O)[O-])oc3cc2n1.[Na+].[Na+]
- Activity index (Canis familiaris [1]): 0
- inhibition (Canis familiaris [13]): inactive
- ED50 (Rattus norvegicus [3]): 4.23 mg/kg
- Potency ratio (Rattus norvegicus [4]): 0.72

Compound: CCCc1c2nc(C(=O)[O-])cc(SCC)c2cc2c(=O)cc(C(=O)[O-])oc12.[Na+].[Na+]
- Activity index (Canis familiaris [1]): 5.9
- inhibition in vivo at 10 µg/kg/min (Canis familiaris [2]): 59%
- ED50 (Rattus norvegicus [3]): 0.14 mg/kg
- Potency ratio (Rattus norvegicus [4]): 11.1

Compound: CCCc1c2nc(C(=O)[O-])cc(Sc3ccccc3)c2cc2c(=O)cc(C(=O)[O-])oc12.[Na+].[Na+]
- Activity index (Canis familiaris [1]): 6.6
- inhibition in vivo at 10 µg/kg/min (Canis familiaris [2]): 66%
- ED50 (Rattus norvegicus [3]): 1.87 mg/kg
- Potency ratio (Rattus norvegicus [4]): 1.78

Compound: CC=Cc1c2oc(C(=O)O)cc(=O)c2cc2c(=O)cc(C(=O)O)n(CC)c12
- inhibition in vivo at 10 µg/kg/min (Canis familiaris [2]): 84%

Compound: CC(C)CCn1c(C(=O)O)cc(=O)c2cc3c(=O)cc(C(=O)O)oc3cc21
- Activity index (Canis familiaris [14]): 1.4
- inhibition in vivo at 50 µg/kg/min (Canis familiaris [15]): 68%
- ED50 (Rattus norvegicus [3]): 2.05 mg/kg
- Potency ratio (Rattus norvegicus [4]): 0.54

Compound: CCCc1c2nc(C(=O)[O-])cc(Cl)c2cc2c(=O)cc(C(=O)[O-])oc12.[Na+].[Na+]
- Activity index (Canis familiaris [1]): 7.2
- inhibition in vivo at 10 µg/kg/min (Canis familiaris [2]): 72%
- ED50 (Rattus norvegicus [3]): 1.38 mg/kg
